Runt-CBFb FRET = inhibitors of human RUNX1 Runt domain binding to CBFb; inhibition, % at 20 µM; Q01196+Q13951; Cerulean-Runt/Venus-CBFb FRET ratio 530/480, 1 h; 0.46% of 220,000 active; AID 1496;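 active = inhibition over about 50% at 20 µM in the single-dose screen, limit read from the data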;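 note: 0% = DMSO wells and 100% = excess unlabeled CBFb competitor control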
Target sequence (Q01196 whole entry, looked up, the tested form may be a part): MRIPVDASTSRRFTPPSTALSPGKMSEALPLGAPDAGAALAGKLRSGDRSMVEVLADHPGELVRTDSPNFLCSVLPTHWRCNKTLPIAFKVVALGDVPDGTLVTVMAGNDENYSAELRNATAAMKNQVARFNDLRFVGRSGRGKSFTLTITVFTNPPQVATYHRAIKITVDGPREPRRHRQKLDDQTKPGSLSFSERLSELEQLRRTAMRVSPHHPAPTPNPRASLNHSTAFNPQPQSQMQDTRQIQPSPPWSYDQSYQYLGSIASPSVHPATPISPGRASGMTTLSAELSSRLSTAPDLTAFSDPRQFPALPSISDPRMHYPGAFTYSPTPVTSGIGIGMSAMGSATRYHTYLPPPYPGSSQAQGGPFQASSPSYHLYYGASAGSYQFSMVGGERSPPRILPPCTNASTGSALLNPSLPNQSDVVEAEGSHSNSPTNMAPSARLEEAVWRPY
Target sequence (Q13951 whole entry, looked up, the tested form may be a part): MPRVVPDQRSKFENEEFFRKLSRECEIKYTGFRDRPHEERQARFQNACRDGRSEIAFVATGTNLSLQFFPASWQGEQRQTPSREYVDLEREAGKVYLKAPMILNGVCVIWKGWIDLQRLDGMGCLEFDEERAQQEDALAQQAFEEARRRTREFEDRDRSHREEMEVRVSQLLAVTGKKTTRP
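Reagent – Venus-CBFb binding partner, 100 nM · Assay system – Cerulean-tagged RUNX1 Runt domain (FRET donor) fusion protein · Input – 100 nM per protein · Incubation – two 1 h room-temperature incubations shielded from light · Measured by – FRET fluorescence · Medium – Tris buffer pH 7.5 with salts and BSA · Benchmarks – unlabeled CBFb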
Runt-SMMHC FRET = Runt domain-CBFb-SMMHC interaction inhibition; Q01196+Q13951; Cerulean-Runt/Venus-CBFb-SMMHC FRET ratio 530/480, 1 h; inhibition, % at 20 µM; 0.74% of 220,000 active; AID 1434;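 active = mean inhibition across duplicate retests at 20 µM reaching about 50%, limit read from the data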;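 note: 0% = DMSO wells and 100% = wells with excess untagged CBFb-SMMHC; inhibitors lower the FRET ratio by blocking Runt binding to CBFb-SMMHC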
RanGTP-Impb inh = disruptors of Ran-importin-beta complex formation – biochemical, FRET, CFP-Ran, YFP-importin-beta, homogeneous, primary screen; cell-free CFP-Ran/YFP-importin-beta FRET ratio; inhibition, % (no concentration beside the values); 1.1% of 300,000 active;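 active = more than half of the replicate wells show a fall in the fluorescence ratio signal beyond about 16%, limit read from the data, passing the limit was not always enough; inconclusive = exactly half of the replicate wells pass the set limit; inactive = fewer than half of replicates pass the limit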;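 note: 0% = DMSO wells and 100% = Ran loaded with GDP instead of GTP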
Hck Nef HTS = human Hck-Nef kinase inhibition | P08631 | Recombinant Hck-YEEI plus Nef, Z-Lyte FRET kinase assay | inhibition, % at 20 µM | 0.68% of 220,000 active | AID 463187;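 active = Hck-Nef kinase inhibition above about 50%, limit read from the data; inactive = inhibition below that limit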;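 note: 0% = DMSO with Hck plus Nef and 100% = Hck alone without Nef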
* hit, by the source's call; ? = inconclusive; · = no result given. Rows were chosen to be rich in hits. Some 1.8% of all compounds tested hit in one or more screens of this group.

SMILES	Runt-CBFb FRET	Runt-SMMHC FRET	RanGTP-Impb inh	Hck Nef HTS
C=CCOC(=O)C1=C(C)OC(N)=C(C#N)C1c1ccc2c(c1)OCO2 (configuration not stated)	0	5	25*	5
Oc1ccc(-c2nc3ccccc3s2)cc1	-1	3	6	47
c1nc2n(n1)C1=C(CCCC1)C1(CCCCC1)N2	-1	0	15*	26
Cc1cc([N+](=O)[O-])nn1CC(=O)NCc1nc2ccccc2[nH]1	1	0	174*	26
CCCCC[C@H](O)/C=C/[C@H]1C=CC(=O)[C@@H]1C/C=C\CCCC(=O)O	7	0	·	57*
CCCC1=Nc2cc(C(=O)N3CCC(C(=O)OCC)CC3)ccc2Sc2ccccc21	·	·	0	·
Cc1cc(=O)[nH]c(-c2cccnc2)n1	-1	-5	22*	21
CCn1cc(/C=C(\NC(=O)c2ccccc2F)C(=O)NCCN2CCOCC2)c2ccccc21	·	·	0	·
COc1ccc(S(=O)(=O)N2CCN(C(=O)c3ccc(C)o3)CC2)cc1	·	·	4	·
Cc1cccn2c(=O)c3cc(C(=O)NCc4ccco4)c(=N)n(CCc4ccccc4)c3nc12	12	79*	·	42
O=C(O)CCC(=O)c1ccc2ccc3cccc4ccc1c2c34	28	69*	5	12
CCN1C(=O)N/C(=C/c2ccc(Sc3ccc(C)cc3)o2)C1=O	5	19	23*	0
CCC1CCC(C(=O)NC(CCSC)C(=O)NCCc2ccc(S(N)(=O)=O)cc2)CC1 (configuration not stated)	·	·	6	·
S=C(Nc1ccc(N2CCOCC2)cc1)Nc1ccc2nc(-c3ccco3)c(-c3ccco3)nc2c1	-95	-388	20*	1
COc1ccc(-c2cc3nc(C)cc(NCCO)n3n2)cc1	-3	4	1	2
O=C(N/N=C/c1ccncc1)c1ccc(NC(=O)c2cccc(Cl)c2)cc1	·	3	5	-6
COCCN(CCOC)Cc1c(O)ccc2c1O/C(=C\c1ccco1)C2=O	·	·	-57	·
N#CC1=C(N)N2C(=C(C#N)C13CCN(Cc1ccccc1)CC3)Nc1ccccc12	12	19	34*	14
O=C1/C(=C\c2ccco2)SC(=S)N1c1ccc(O)cc1	22	11	-2	72*
Cc1ccc(-c2nn(-c3ccccc3)cc2C=C2C(=O)CC(C)(C)CC2=O)cc1	·	29	0	1
O=C(C1=C(O)C(=O)N(CCN2CCOCC2)C1c1ccccn1)c1cccs1 (configuration not stated)	12	13	26*	1
CC(C)(C)c1ccc(C2=CC(c3ccccc3F)n3ncnc3N2)cc1 (configuration not stated)	·	·	25*	·
CCOC(=O)C(C)c1c(C(=O)c2ccc(C)nc2)c2ccccc2n1C (configuration not stated)	4	52*	-1	2
CC1=C(C#N)C(=O)N(C2CCS(=O)(=O)C2)C(=O)/C1=C\c1ccco1 (configuration not stated)	12	-144	-3	100*
OCCCNc1c2ccccc2nc2ccccc12	·	·	51*	·
SMILES	Runt-CBFb FRET	Runt-SMMHC FRET	RanGTP-Impb inh	Hck Nef HTS
CCOc1ccc(OCCC(=O)OCC(=O)NCc2ccc(Cl)cc2)cc1	·	·	-3	·
CCOc1ccc(NC(=O)C2CCCN(c3nc(C)cc(C)n3)C2)cc1 (configuration not stated)	·	·	1	·
CN(C)Cc1cc(O)c(CN(C)C)cc1O	4	69*	1	-160
Cc1ccc2nc(N3CCN(C(=O)CCC(=O)O)CC3)nc(-c3ccccc3)c2c1	·	·	30*	·
CC(=O)N1c2ccc(S(=O)(=O)N3CCC(C(=O)NCc4ccc(N(C)C)cc4)CC3)cc2CC1C (configuration not stated)	·	·	67*	·
Fc1ccccc1OCCCCN1CCCCC1	·	·	1	·
Cc1ccc(CNC(=O)CC(C)S(=O)(=O)c2ccc3c(c2)NC(=O)C(C)S3)cc1 (configuration not stated)	·	·	3	·
COc1cc(/C=C2/C(=O)NN(c3ccc(Cl)cc3)C2=O)cc(OC)c1O	·	·	-3	·
COc1ccc(NC(=S)N2CCN(C(=O)C3CCCO3)CC2)cc1 (configuration not stated)	·	·	4	·
COc1ccc(OCC(=O)Nc2cccc(-c3nc4ccccc4[nH]3)c2)cc1	-2	2	31*	2
COCCNC(=O)C1CCC(CNS(=O)(=O)c2ccccc2)CC1 (configuration not stated)	·	·	1	·
Nc1c(C(=O)N/N=C/c2cccnc2)oc2nc(-c3ccco3)cc(-c3ccco3)c12	-16	-57	-2	64*
Cc1nn(C)cc1C1C(C#N)=C(N)N(c2cccnc2)C2=C1C(=O)CCC2 (configuration not stated)	-1	1	2	3
CCCn1c(=N)c(C#N)cc2c(=O)n3cccc(C)c3nc21	·	·	148*	32

Screening results (PubChem)
